According to publication PMC5565762 (International Journal for Parasitology: Drugs and Drug …, 2017):

Experiments:
[1] = test system: Bloodstream T. b. brucei (strain 427) cell line 449; experiment: Viability assay of bloodstream trypanosomes; assay type: cell-based; conditions: Trypanosoma brucei, 24 h
Method in brief: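 Bloodstream parasites at 5 × 10^5 cells/mL in HMI-9 with 10% FBS received test compound (5 μM final; nifurtimox 15 μM) or 1% DMSO, in triplicate, for 24 h at 37 °C and 5% CO2. Cells were diluted into PBS with 1% glucose, stained with propidium iodide (2 μg/mL) and counted by flow cytometry. Viability is the % of the DMSO-control cell count. EC50 came from 7-point curves (triplicates) fitted to a sigmoidal Hill equation; SD.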

[2] = test system: murine macrophages (cell line J774); experiment: Viability assay of murine macrophages; assay type: cell-based; conditions: murine macrophages vs T. b. brucei
Method in brief: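 J774 murine macrophages were grown in DMEM with 10% FBS, penicillin and streptomycin at 37 °C in 5% CO2. Cells were exposed to 7 concentrations of test compound, each in triplicate, for 24 h, and viability was measured with WST-1 reagent as % of DMSO-treated control. EC50 was derived by fitting a sigmoidal Hill equation; SD.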

Bloodstream T. b. brucei [3] = experiment: Inhibition of glucose uptake; assay type: cell-based, Trypanosoma brucei brucei; conditions: 30 min
Bloodstream T. b. brucei [4] = experiment: Glucose consumption; assay type: cell-based, Trypanosoma brucei brucei; conditions: compound at its EC50, 4 h
Method in brief: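 Bloodstream T. b. brucei were seeded at 5.3–5.8 × 10^6 parasites/mL in HMI-9 with 10% FBS (37 °C, 5% CO2). They were exposed for 4 h to test compound at a fixed concentration, or to suramin 78 nM, ebselen 5 μM, tri-thiazol 0.31 μM or 1% DMSO vehicle. Viable cells were counted in a Neubauer chamber, cells were spun down at 2000 g for 10 min, and supernatant glucose was measured on an analyzer. Consumption is given as g/L per million cells per hour; triplicates, SD.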

[5] = test system: redox biosensor hGrx-roGFP2 in bloodstream T. b. brucei; experiment: Intracellular redox changes in T. brucei redox reporter cell line; assay type: cell-based, Trypanosoma brucei brucei; conditions: for oxidation of the biosensor: 4 h, 0.54 μM 13, 1.49 μM 15, 78 nM suramin, 25 μM menadione
Method in brief: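 The strain 427 line 449 bloodstream reporter line expresses hGrx-roGFP2, induced with 1 μg/mL oxytetracycline for 24 h. Parasites at 2 × 10^6/mL were treated for 4 h at 37 °C with test compound, 25 μM menadione, 78 nM suramin or 1% DMSO. A parallel sample then received 1 mM DTT for 15 min. Cells were stained with PI (2 μg/mL) and GFP (530/40 nm) was read on PI-negative cells by flow cytometry. Values are % biosensor reduction versus DMSO without DTT; triplicates, SD.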

## CC1CS(=O)(=O)CCN1/N=C/c1ccc([N+](=O)[O-])o1 (centres unmarked) [NFX, nifurtimox]
[1]; read-out: EC50 against T. b. brucei
  EC50: ~10 µM
[1]; read-out: Parasite survival
  viability at 15 µM: 28.2 ± 5.5%
[2]
  selectivity index (SI): ~10
Bloodstream T. b. brucei [3]; 5X EC50 (13 2.7 μM, 15 7.45 μM, nifurtimox 50 μM)
  glucose uptake compared to vehicle treated cells: A similar outcome

## O=c1c2ccccc2[se]n1-c1ccccc1 [ebselen]
Bloodstream T. b. brucei [4]
  reduction of glucose consumption vs vehicle: 44%
Bloodstream T. b. brucei [4]; not statistically significant
  anti-proliferative activity with respect to the DMSO control: some anti-proliferative activity

## CC1=CC(=O)c2ccccc2C1=O [menadione]
[5]
  oxidation of the biosensor: 60%
[5]; after 4 h treatment, 15 min with 1 mM DTT
  reversal of biosensor oxidation by DTT: fully reversible

## O=C(CCc1ccc(O)cc1)c1c(O)cc(O)cc1O [phloretin]
Bloodstream T. b. brucei [3]; 500 μM
  reduction of glucose uptake: 63%

## Cc1ccc(C(=O)Nc2ccc(S(=O)(=O)O)c3cc(S(=O)(=O)O)cc(S(=O)(=O)O)c23)cc1NC(=O)c1cccc(NC(=O)Nc2cccc(C(=O)Nc3cc(C(=O)Nc4ccc(S(=O)(=O)O)c5cc(S(=O)(=O)O)cc(S(=O)(=O)O)c45)ccc3C)c2)c1 [suramin]
Bloodstream T. b. brucei [4]; vs DMSO
  capacity to metabolize glucose compared to the control condition: < 30%
[5]
  oxidation of the biosensor: did not induce redox changes
